According to paper PMC7451030 (European journal of medicinal chemistry, 2020):

Columns and labels:
human GLUT1 = target: T1, human GLUT1 (Homo sapiens, UniProt P11166); test: GLUT1 transport assay; assay type: cell-based; conditions: 100 μM compound
T1 sequence (P11166 1-492): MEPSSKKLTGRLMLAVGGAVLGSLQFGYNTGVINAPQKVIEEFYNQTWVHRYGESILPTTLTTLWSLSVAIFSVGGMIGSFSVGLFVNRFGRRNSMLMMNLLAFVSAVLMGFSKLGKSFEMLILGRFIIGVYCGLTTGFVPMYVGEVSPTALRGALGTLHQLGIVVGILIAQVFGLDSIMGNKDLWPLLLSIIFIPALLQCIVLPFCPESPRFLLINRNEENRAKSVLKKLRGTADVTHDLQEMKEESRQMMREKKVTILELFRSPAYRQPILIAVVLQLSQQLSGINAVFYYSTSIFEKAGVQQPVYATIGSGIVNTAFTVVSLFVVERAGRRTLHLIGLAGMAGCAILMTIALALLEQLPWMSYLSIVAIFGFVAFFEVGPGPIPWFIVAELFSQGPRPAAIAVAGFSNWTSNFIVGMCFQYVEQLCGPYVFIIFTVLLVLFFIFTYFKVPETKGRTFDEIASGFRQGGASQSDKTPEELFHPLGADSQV
How it was run: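 hxt0 yeast VW4000fgy1 expressing human GLUT1 was grown at 30 °C in SC-uracil with 2% maltose for 2–3 days, then 2% glucose for 1–2 days. Cells were resuspended in PBS pH 7.4 at OD600 ~10 and given 100 µM compound (1% DMSO final). Uptake of 5 mM 14C-glucose ran 10 min, then ice-cold KPi/LiCl quench pH 5.5, filtration and scintillation counting. Activity was taken relative to 1% DMSO and 200 µM phloretin.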

human GLUT4 = target: T2, human GLUT4 (Homo sapiens, UniProt P14672); test: GLUT4 transport assay; assay type: cell-based; conditions: 100 μM compound
T2 sequence (P14672 1-509): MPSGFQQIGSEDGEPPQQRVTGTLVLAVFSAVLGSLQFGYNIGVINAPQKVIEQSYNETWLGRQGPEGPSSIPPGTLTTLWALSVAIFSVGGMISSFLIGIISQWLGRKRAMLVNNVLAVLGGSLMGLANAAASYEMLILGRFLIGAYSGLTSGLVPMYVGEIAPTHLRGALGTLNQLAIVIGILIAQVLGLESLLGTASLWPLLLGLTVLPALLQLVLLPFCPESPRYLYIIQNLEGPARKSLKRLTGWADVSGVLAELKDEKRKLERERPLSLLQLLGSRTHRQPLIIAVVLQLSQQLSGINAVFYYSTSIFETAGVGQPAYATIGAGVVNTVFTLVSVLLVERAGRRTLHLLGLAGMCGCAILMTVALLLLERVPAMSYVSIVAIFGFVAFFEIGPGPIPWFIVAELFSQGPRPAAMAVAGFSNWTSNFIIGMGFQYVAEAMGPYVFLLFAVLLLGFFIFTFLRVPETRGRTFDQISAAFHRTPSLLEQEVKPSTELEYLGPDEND
How it was run: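 GLUT4 was expressed in hxt0 yeast VW4000fgy1erg4 grown at 30 °C in SC-uracil with 1% maltose, then 0.2% glucose. Washed cells were assayed in PBS pH 7.4 at OD600 ~10 with 100 µM compound (1% DMSO final) and 5 mM 14C-glucose for 10 min. The reaction was stopped with cold KPi/LiCl pH 5.5, then filtered and counted by scintillation. Values are relative to 1% DMSO and 200 µM phloretin controls.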

human GLUT5 = test: GLUT5 transport assay; assay type: cell-based; conditions: 100 μM compound; 10 mM C14-fructose
How it was run: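 VW4000 hxt0 yeast carrying human GLUT5 was grown for 1 day in YEP with 2% maltose and 100 µg/ml G418, then 1–2 days in 2% fructose with G418, at 30 °C. Cells in PBS pH 7.4 at OD600 ~10 received 100 µM compound (1% DMSO final) and 10 mM 14C-fructose for 10 min. Cold quench pH 5.5 and filtration followed, with scintillation read-out. Controls: 1% DMSO and 100 µM MSNBA.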

CEM cells = test: Cell cycle analysis by flow cytometry; assay type: cell-based, human; conditions: CEM, 10, 25 or 50 μM, 72 h
[1] = tested on: p-mTOR, CDK2, GRP78 and Caspase 3 in F18-treated cells; test: Western blotting of cell signaling proteins; assay type: cell-based, human; conditions: 10 μM, 6 h
How it was run: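 Treated cells were washed in cold PBS and lysed in Laemmli buffer (62.5 mM Tris-HCl pH 6.8, 10% glycerol, 2% SDS) with protease inhibitors, then sonicated and protein quantified. Membranes were blocked 45 min in PBS-Tween-5% milk. Primary antibodies ran 3 h and secondary 1 h, both at room temperature. Controls: untreated and staurosporine.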

normal WBCs = test: MTT viability assay on non-transformed WBCs; assay type: cell-based, human; conditions: 187.2 μM vs 1.7 μM
CEM xenograft tumor = conditions: for xenograft volume of untreated group relative to treated group: SCID mice, CEM xenograft, doxorubicin 20 mg/kg i.p., F18 50 mg/kg i.p., 18 days
[2] = Differential Nuclear Staining; assay type: cell-based; conditions: human
How it was run: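 CC50 determined by DNS assay in CCRF-CEM (RPMI) and in non-cancerous HS-27 fibroblasts (DMEM). Both media had 10% FBS and penicillin/streptomycin, at 37 °C and 5% CO2. Cells were seeded at 10,000/well (HS-27 at 3,000/well) and treated at 0.5–100 µM for 48 h, in quadruplicate. Hoechst and PI were added 2 h before imaging. Controls: DMSO, H2O2 and untreated. Ratio = HS-27 CC50 / CEM CC50.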

GLUT1 = conditions: read-out: GLUT1 IC50; commercially available GLUT1 inhibitor; cited from earlier work

Row | Structure (SMILES) | decrease of relative transport activity of GLUT1, primary screen (human GLUT1) | decrease of relative transport activity of GLUT4, primary screen (human GLUT4) | inhibition of GLUT5 transport activity, primary screen (human GLUT5) | xenograft volume of untreated group relative to treated group (CEM xenograft tumor) | also measured
1 | Cc1cccc2sc(NC(=O)CN3C(=O)S/C(=C/c4ccco4)C3=O)nc12 [Compound F8, 2-(5-(Furan-2-ylmethylene)-2,4-dioxothiazolidin-3-yl)-N-(4-methylbenzo[d]thiazol-2-yl)acetamide] | at least 50% | at least 50% |  |  | 
2 | O=C(CN1C(=O)S/C(=C/c2ccco2)C1=O)Nc1ccc([N+](=O)[O-])cc1 [Compound F14, 2-(5-(Furan-2-ylmethylene)-2,4-dioxothiazolidin-3-yl)-N-(4-nitrophenyl) acetamide] | did not inhibit | did not inhibit | did not inhibit |  | 
3 | O=C(CN1C(=O)S/C(=C/c2ccco2)C1=O)Nc1nc2ccccc2s1 [Compound F18, N-(benzo[d]thiazol-2-yl)-2-(5-(furan-2-ylmethylene)-2,4-dioxothiazolidin-3-yl)acetamide] | at least 50% | at least 50% | neither F18 nor F19 affected the transport activity of GLUT5 | ~2 times | GLUT1 relative activity retained (human GLUT1): almost completely; cell cycle effect (CEM cells): arrest of the cell cycle in the sub G0/G1phase; caspase 3 [1]: activation; level of CDK2 [1]: decrease; level of endoplasmic stress marker GRP78 [1]: increase; level of phosphorylated mTOR [1]: decrease; ratio of IC50 WBCs to CEM cell line (normal WBCs): 100 times; weight loss or signs of toxicity (CEM xenograft tumor; mouse, in vivo, ip, 50 mg/kg): no considerable weight loss or any other noticeable signs of toxicity
4 | O=C(CN1C(=O)S/C(=C/c2ccco2)C1=O)Nc1ccc(Cl)c(Cl)c1 [Compound F19, N-(3,4-dichlorophenyl)-2-(5-(furan-2-ylmethylene)-2,4-dioxothiazolidin-3-yl) acetamide] | at least 50% | at least 50% | neither F18 nor F19 affected the transport activity of GLUT5 |  | selectivity ratio at 48 h [2]: > 12.8
5 | CC(=O)CC(=O)Nc1ccc(Cl)c(C(F)(F)F)c1 [Fasentin] |  |  |  |  | IC50 (GLUT1): 10 µM
6 | COc1cccc2c1C(=O)c1c(O)c3c(c(O)c1C2=O)C[C@@](O)(C(=O)CO)C[C@@H]3O[C@H]1C[C@H](N)[C@H](O)[C@H](C)O1 [doxorubicin, reference compound] |  |  |  | approximately 1.5 times | 
